From ChEMBL document CHEMBL4177580, “New 5-HT1A, 5HT2A and 5HT2C receptor ligands containing a picolinic nucleus: Synthesis, in vitro and in vivo pharmacological evaluation” (Bioorg Med Chem, 2017) come the findings set out here.

The test system of series [1] is Mus musculus. Briefly: Anxiolytic-like activity in Swiss albino mouse assessed as increase in time spent in open arms at 5 mg/kg measured for 5 mins test period by elevated plus maze test. The class given is functional, organism-based. In outline: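 Male Swiss albino mice (18-24 g) were tested in the elevated plus-maze by Lister's method. The reference drug was diluted in saline and given ip (10 ml/kg). Time in open arms was recorded. Results are mean ± SEM, analysed by one-way ANOVA and post hoc test, with the observer blind to treatment.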

For series [2], the system named is Mus musculus. The series can be described thus: Antidepressant-like activity in Swiss albino mouse assessed as reduction in immobility time at 15 mg/kg, ip dosed 1 hr before test by forced swimming test. The class given is functional, organism-based. In outline: (§1)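 Male Swiss albino mice (18-24 g). The reference drug was diluted in saline and given ip (10 ml/kg) 1 h before testing. Each mouse swam for 6 min in a cylinder (25 cm high, 10 cm diameter) holding 10 cm of water at 23-25°C. Immobility was timed over the last 4 min. Data are mean ± SEM, analysed by one-way ANOVA with Dunnett's test.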

In series [3] the test system is Mus musculus. Briefly: Antidepressant-like activity in Swiss albino mouse assessed as reduction in immobility time at 20 mg/kg, ip dosed 1 hr before test by forced swimming test. The class given is functional, organism-based. The procedure, abridged:
as §1

In series [4] the test system is Mus musculus. Briefly: Toxicity in Swiss albino mouse assessed as induction of impairment of motor coordination by measuring reduction in time spent on rota-rod at 30 mg/kg, ip dosed 60 mins before test by rotarod test. The class given is organism-based. The conditions noted are these: in vivo, 1 h. The procedure, abridged: (§2)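 Rotarod in male Swiss mice, i.p. dosing 60 min pre-test: impairment is inability to stay 1 min on a rod turning at 18 rpm, after 3 days of daily training. Mean ± SEM of 2 independent experiments; one-way ANOVA with Dunnett's.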

The test system of series [5] is Mus musculus. The series can be described thus: Antidepressant-like activity in Swiss albino mouse assessed as reduction in immobility time at 1.875 mg/kg, ip dosed 1 hr before test by forced swimming test. The class given is functional, organism-based. In outline: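 Male Swiss albino mice (18–24 g), compound i.p. in 0.1% DMSO/0.5% methylcellulose 1 h pre-test. Porsolt swim: cylinder 25 cm high, 10 cm diameter, 10 cm water at 23–25°C, 6 min session; immobility scored over last 4 min. Blind observer; one-way ANOVA with Dunnett's; mean ± SEM.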

Series [6] concerns Mus musculus. Briefly: Toxicity in Swiss albino mouse assessed as reduction in spontaneous locomotor activity at 30 mg/kg, ip dosed 60 mins before test and measured after 6 mins. The class given is organism-based. The conditions noted are these: in vivo, 0.1 h. In outline: (§3)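 Spontaneous locomotion: mice dosed i.p. 60 min before being placed individually in an actometer for 30 min. Distance travelled read at 6 and 30 min. Cages cleaned with 70% ethanol between animals. One-way ANOVA with Dunnett's; mean ± SEM of one experiment.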

Series [7] deals with Mus musculus. Briefly: Toxicity in Swiss albino mouse assessed as reduction in spontaneous locomotor activity at 15 mg/kg, ip dosed 60 mins before test and measured after 30 mins. The conditions noted are these: in vivo, 0.5 h. The class given is organism-based. The procedure, abridged: as §3
In series [8] the test system is Mus musculus. The series can be described thus: Toxicity in Swiss albino mouse assessed as induction of impairment of motor coordination by measuring reduction in time spent on rota-rod at 60 mg/kg, ip dosed 60 mins before test by rotarod test. The class given is organism-based. The conditions noted are these: in vivo, 1 h. In outline:
as §2

Series [9] deals with Mus musculus. Briefly: Toxicity in Swiss albino mouse assessed as effect on motor coordination at 1.875 to 7.5 mg/kg, ip dosed 60 mins before test by Chimney test. The class given is organism-based. The conditions noted are these: in vivo, 1 h, in the assay text read “3.75 to 60 mg/kg” for “1.875 to 7.5 mg/kg”. In outline:
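Chimney test in male Swiss mice after i.p. dosing 60 min earlier: impairment defined as failure to climb backwards up a tube (3 cm inner diameter, 25 cm long) within 60 s. Animals pre-trained once daily for 3 days. One-way ANOVA with Dunnett's.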

Series [10] deals with T1, Adrenergic receptor alpha-1 (Rattus norvegicus, UniProt P15823+P23944+P43140).
T1 sequence (P15823 whole entry): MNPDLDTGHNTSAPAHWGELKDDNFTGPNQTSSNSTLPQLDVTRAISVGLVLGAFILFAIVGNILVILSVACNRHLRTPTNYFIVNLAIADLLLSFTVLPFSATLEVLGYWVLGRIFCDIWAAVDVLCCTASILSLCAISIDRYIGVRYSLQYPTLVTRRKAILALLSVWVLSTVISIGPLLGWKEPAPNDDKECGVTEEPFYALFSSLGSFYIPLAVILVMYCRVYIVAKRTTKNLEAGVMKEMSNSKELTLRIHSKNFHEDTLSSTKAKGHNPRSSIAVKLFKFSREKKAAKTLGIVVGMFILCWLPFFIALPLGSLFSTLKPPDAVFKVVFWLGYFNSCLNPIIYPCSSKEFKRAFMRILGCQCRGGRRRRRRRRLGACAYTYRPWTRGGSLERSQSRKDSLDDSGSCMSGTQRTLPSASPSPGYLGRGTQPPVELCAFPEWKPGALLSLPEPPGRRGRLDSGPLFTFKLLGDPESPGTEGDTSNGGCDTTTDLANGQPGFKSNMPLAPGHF
T1 sequence (P23944 whole entry): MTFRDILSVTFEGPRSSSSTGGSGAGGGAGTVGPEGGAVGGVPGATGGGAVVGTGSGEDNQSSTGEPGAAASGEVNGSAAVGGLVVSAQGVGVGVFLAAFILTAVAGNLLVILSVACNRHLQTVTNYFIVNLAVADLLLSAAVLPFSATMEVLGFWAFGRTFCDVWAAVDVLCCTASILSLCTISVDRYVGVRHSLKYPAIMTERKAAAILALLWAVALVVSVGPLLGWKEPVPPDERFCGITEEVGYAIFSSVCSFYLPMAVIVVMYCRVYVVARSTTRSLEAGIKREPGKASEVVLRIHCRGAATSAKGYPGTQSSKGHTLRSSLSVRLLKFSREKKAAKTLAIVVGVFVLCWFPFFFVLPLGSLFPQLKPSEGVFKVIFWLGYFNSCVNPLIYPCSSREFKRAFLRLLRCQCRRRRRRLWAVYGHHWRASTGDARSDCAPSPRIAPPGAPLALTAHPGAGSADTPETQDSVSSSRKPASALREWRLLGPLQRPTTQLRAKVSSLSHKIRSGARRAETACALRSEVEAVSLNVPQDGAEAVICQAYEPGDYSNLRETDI
T1 sequence (P43140 whole entry): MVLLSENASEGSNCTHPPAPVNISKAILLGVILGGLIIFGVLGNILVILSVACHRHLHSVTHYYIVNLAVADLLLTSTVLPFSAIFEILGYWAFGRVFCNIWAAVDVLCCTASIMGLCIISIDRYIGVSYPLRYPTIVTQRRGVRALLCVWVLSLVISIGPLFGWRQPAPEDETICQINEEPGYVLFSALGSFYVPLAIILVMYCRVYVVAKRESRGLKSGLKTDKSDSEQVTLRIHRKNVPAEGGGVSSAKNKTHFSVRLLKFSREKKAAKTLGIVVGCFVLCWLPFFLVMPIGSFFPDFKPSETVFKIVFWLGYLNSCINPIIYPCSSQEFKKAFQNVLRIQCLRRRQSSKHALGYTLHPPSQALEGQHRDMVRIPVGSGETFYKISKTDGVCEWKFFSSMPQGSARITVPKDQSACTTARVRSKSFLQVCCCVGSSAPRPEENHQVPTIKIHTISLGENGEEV
The series can be described thus: Displacement of [3H]prazosin from adrenergic alpha1 receptor in rat cerebral cortex.

In series [11] the test system is Mus musculus. The series can be described thus: Toxicity in Swiss albino mouse assessed as reduction in spontaneous locomotor activity at 30 mg/kg, ip dosed 60 mins before test and measured after 30 mins. The conditions noted are these: in vivo, 0.5 h. The class given is organism-based. In outline: as §3
The subject of series [12] is Mus musculus. The series can be described thus: Toxicity in Swiss albino mouse assessed as reduction in spontaneous locomotor activity at 60 mg/kg, ip dosed 60 mins before test and measured after 6 mins. The conditions noted are these: in vivo, 0.1 h. The class given is organism-based. The procedure, abridged: as §3
Series [13] relates to Mus musculus. Briefly: Anxiolytic-like activity in Swiss albino mouse assessed as increase in time spent in open arms at 1.875 to 7.5 mg/kg measured for 5 mins test period by elevated plus maze test. The class given is functional, organism-based.
Series [14] concerns the target D(2) dopamine receptor (Homo sapiens, UniProt P14416). The series can be described thus: Displacement of [3H]methyl-spiperone from human recombinant dopamine D2 receptor expressed in HEK293 cells. The class given is cell-based.
Series [15] relates to Mus musculus. The series can be described thus: Toxicity in Swiss albino mouse assessed as reduction in spontaneous locomotor activity at 60 mg/kg, ip dosed 60 mins before test and measured after 30 mins. The class given is organism-based. Conditions: in vivo, 0.5 h. In outline:
as §3

Series [16] has as its system Mus musculus. The series can be described thus: Induction of hypothermia in Swiss albino mouse assessed as reduction in body temperature at 15 mg/kg, ip measured after 120 mins post dose. The class given is functional, organism-based. In outline:
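Normothermic male Swiss mice; rectal thermistor readings over 180 min. Baseline is the mean of readings 60 and 30 min before dosing; readings at 30, 60, 90, 120 min post-injection; Δt = tf − ti. Test compounds i.p. (DMSO/methylcellulose); 8-OH-DPAT (5 mg/kg) and WAY 100635 (0.1 mg/kg) s.c. in water. Two-way ANOVA, Bonferroni.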

For series [17], the system named is Mus musculus. Briefly: Toxicity in Swiss albino mouse assessed as reduction in spontaneous locomotor activity at 1.875 mg/kg, ip dosed 60 mins before test. The class given is organism-based. The conditions noted are these: in vivo, 1 h. The procedure, abridged: as §3
The test system of series [18] is Mus musculus. The series can be described thus: In-vivo 5-HT1A receptor agonist activity in Swiss albino mouse assessed as induction of lower lip retraction by measuring lower lip retraction score at 1 mg/kg, ip dosed 15 mins before test. The class given is functional, organism-based.
Series [19] concerns the target T2, 5-hydroxytryptamine receptor 1A (Rattus norvegicus, UniProt P19327).
T2 sequence (P19327 whole entry): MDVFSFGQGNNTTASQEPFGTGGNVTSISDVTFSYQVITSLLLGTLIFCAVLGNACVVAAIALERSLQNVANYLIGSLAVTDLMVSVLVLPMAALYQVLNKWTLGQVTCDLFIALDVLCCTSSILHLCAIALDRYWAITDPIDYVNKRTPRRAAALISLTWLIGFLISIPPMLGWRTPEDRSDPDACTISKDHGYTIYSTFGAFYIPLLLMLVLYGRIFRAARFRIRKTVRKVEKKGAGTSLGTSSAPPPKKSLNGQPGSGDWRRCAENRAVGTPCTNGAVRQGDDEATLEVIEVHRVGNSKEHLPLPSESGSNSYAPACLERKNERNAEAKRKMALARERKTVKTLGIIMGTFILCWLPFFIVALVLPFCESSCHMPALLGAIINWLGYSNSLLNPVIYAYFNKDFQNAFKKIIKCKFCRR
The series can be described thus: Displacement of [3H]-8-OH-DPAT from serotonin 5-HT1A receptor in Sprague-Dawley rat brain cortex homogenates incubated for 30 mins by liquid scintillation spectrometry.

Series [20] has as its system Mus musculus. Briefly: Induction of hypothermia in Swiss albino mouse assessed as reduction in body temperature at 5 mg/kg, ip measured after 60 mins post dose. The class given is functional, organism-based. The procedure, abridged:
(§4)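 Normothermic male Swiss albino mice. Rectal temperature was taken by thermistor thermometer over 180 min (60 min before to 120 min after injection). Initial temperature was the mean of the readings at 60 and 30 min predose. Later readings were at 30, 60, 90 and 120 min, with Δt = final − initial. Data are mean ± SEM, by two-way ANOVA with Bonferroni test.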

For series [21], the system named is Mus musculus. The series can be described thus: Induction of hypothermia in Swiss albino mouse assessed as reduction in body temperature at 5 mg/kg, ip measured after 30 mins post dose. The class given is functional, organism-based. In outline: as §4

pKi: −log10 of the molar value. Active and inactive are the calls of the source.

D(2) dopamine receptor, sequence (P14416 whole entry): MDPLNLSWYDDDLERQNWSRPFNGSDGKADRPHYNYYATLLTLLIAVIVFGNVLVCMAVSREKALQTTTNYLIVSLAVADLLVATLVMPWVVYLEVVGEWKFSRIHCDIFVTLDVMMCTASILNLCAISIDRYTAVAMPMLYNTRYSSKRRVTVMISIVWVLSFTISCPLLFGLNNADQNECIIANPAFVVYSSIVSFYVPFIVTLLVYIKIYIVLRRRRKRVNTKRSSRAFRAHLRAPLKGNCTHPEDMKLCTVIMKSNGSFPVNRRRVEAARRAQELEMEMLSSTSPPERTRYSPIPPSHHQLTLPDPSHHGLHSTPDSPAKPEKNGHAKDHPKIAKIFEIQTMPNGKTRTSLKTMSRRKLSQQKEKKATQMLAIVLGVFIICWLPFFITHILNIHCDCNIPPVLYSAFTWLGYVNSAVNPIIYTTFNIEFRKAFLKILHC

Take `O=C1CC2(CCCC2)CC(=O)N1CCCCN1CCN(c2ncccn2)CC1`: in series [1], the outcome was Active.

Regarding `CNCCC(Oc1ccc(C(F)(F)F)cc1)c1ccccc1` (stereo unspecified), the result in series [2] and in series [3] was Active.

As to `O=C(NCCN1CCN(c2ccc(Cl)cc2)CC1)c1ccccn1`, the Activity result in series [4] was “Toxic”; in series [6] it was “Toxic”; in [7], “Toxic”; in series [8], “Toxic”; in series [9], “Non-Toxic”; in series [11], “Toxic”. The Activity entry in series [12] is “Toxic”; in series [15], “Toxic”; in series [17] it was “Non-Toxic”. In addition, the result in series [5], in series [13] and in [16] was Active. Moreover, in series [10], the Ki is 76 nM. In addition, the pKi in series [14] was 5.64.

With `CCN(CC)C1CCc2cccc(O)c2C1` (stereo unspecified), the outcome in [18], in series [20] and in series [21] was Active. In addition, the pKi in series [19] is 9.10.
